From ChEMBL document CHEMBL1156310, “Stepwise synthesis of oligonucleotide-peptide conjugates containing guanidinium and lipophilic groups in their 3'-termini” (Bioorg Med Chem Lett, 2010) come the findings set out here.

Structures are written as SMILES.

The test system of data set [1] is SH-SY5Y. The data set is described as follows: Cellular uptake in human SH-SY5Y cells at 300 nM after 22 hrs by dual leucifearse reporter assay. It is filed as ADME, cell-based. As to conditions: 0.3 µM. A digest of the protocol:
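Dual-luciferase plasmids (Renilla target, firefly internal control) transfected into SH-SY5Y; after 3 h, medium replaced with fresh medium containing ASO-peptide conjugates (150, 200, 300 nM) without Lipofectamine 2000. Luciferase activities measured 22 h after transfection; knockdown expressed as inhibition of Renilla expression. Phosphorothioate ASO targets Renilla mRNA 21-38 site.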
For orientation: A reporter such as luciferase makes a cellular process visible.

Data set [2] concerns SH-SY5Y. The data set is described as follows: Antisense activity in human SH-SY5Y cells assessed as inhibition of luciferase gene expression at 60 nM after 22 hrs by luminometry in the presence of lipofectamine 2000. The data set is classed as functional. A digest of the protocol:
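SH-SY5Y cells cotransfected via Lipofectamine 2000 with Renilla (target) and firefly (internal control) luciferase plasmids plus phosphorothioate ASO derivatives at 60 nM, targeting Renilla mRNA site 21-38; scrambled sequences as controls. Read-out: Renilla luciferase inhibition normalized to firefly.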

For orientation: inhibition means the relative decrease from the control value, in per cent. Consider `Cc1cn([C@H]2C[C@H](OP(O)(=S)OC[C@H]3O[C@@H](n4cc(C)c(=O)[nH]c4=O)C[C@@H]3OP(O)(=S)OC[C@H]3O[C@@H](n4cnc5c(=O)[nH]c(N)nc54)[C@H](O)[C@@H]3OP(O)(=S)OC[C@H]3O[C@@H](n4cc(C)c(=O)[nH]c4=O)C[C@@H]3OP(O)(=S)OC[C@H]3O[C@@H](n4cc(C)c(=O)[nH]c4=O)C[C@@H]3OP(O)(=S)OC[C@H]3O[C@@H](n4cc(C)c(=O)[nH]c4=O)C[C@@H]3OP(O)(=S)OC[C@H]3O[C@@H](n4ccc(N)nc4=O)[C@H](O)[C@@H]3OP(O)(=S)OC[C@H]3O[C@@H](n4ccc(N)nc4=O)[C@H](O)[C@@H]3OP(O)(=S)OC[C@H]3O[C@@H](n4cc(C)c(=O)[nH]c4=O)C[C@@H]3OP(O)(=S)OC[C@H]3O[C@@H](n4cc(C)c(=O)[nH]c4=O)C[C@@H]3OP(O)(=S)OC[C@H]3O[C@@H](n4cc(C)c(=O)[nH]c4=O)C[C@@H]3OP(O)(=S)OC[C@H]3O[C@@H](n4cnc5c(=O)[nH]c(N)nc54)[C@H](O)[C@@H]3OP(O)(=S)OC[C@H]3O[C@@H](n4ccc(N)nc4=O)[C@H](O)[C@@H]3O)[C@@H](COP(O)(=S)O[C@H]3[C@@H](O)[C@H](n4ccc(N)nc4=O)O[C@@H]3COP(O)(=S)O[C@H]3C[C@H](n4cc(C)c(=O)[nH]c4=O)O[C@@H]3COP(O)(=S)O[C@H]3[C@@H](O)[C@H](n4cnc5c(=O)[nH]c(N)nc54)O[C@@H]3COP(O)(=S)O[C@H]3[C@@H](O)[C@H](n4cnc5c(=O)[nH]c(N)nc54)O[C@@H]3COP(O)(=S)O[C@H]3[C@@H](O)[C@H](n4cnc5c(N)ncnc54)O[C@@H]3COP(O)(=S)OCCCC(=O)N[C@H](CCCCNC(=N)N)C(=O)N[C@@H](CCCCNC(=N)N)C(=O)NCCCCCCO)O2)c(=O)[nH]c1=O` (some centres not stated), for which, in the data set on SH-SY5Y [1], the Drug uptake was 18%. In addition, in the data set with SH-SY5Y [2], the inhibition at 0.06 µM worked out at 64%.

As for `Cc1cn([C@H]2C[C@H](OP(O)(=S)OC[C@H]3O[C@@H](n4cc(C)c(=O)[nH]c4=O)C[C@@H]3OP(O)(=S)OC[C@H]3O[C@@H](n4cnc5c(=O)[nH]c(N)nc54)[C@H](O)[C@@H]3OP(O)(=S)OC[C@H]3O[C@@H](n4cc(C)c(=O)[nH]c4=O)C[C@@H]3OP(O)(=S)OC[C@H]3O[C@@H](n4cc(C)c(=O)[nH]c4=O)C[C@@H]3OP(O)(=S)OC[C@H]3O[C@@H](n4cc(C)c(=O)[nH]c4=O)C[C@@H]3OP(O)(=S)OC[C@H]3O[C@@H](n4ccc(N)nc4=O)[C@H](O)[C@@H]3OP(O)(=S)OC[C@H]3O[C@@H](n4ccc(N)nc4=O)[C@H](O)[C@@H]3OP(O)(=S)OC[C@H]3O[C@@H](n4cc(C)c(=O)[nH]c4=O)C[C@@H]3OP(O)(=S)OC[C@H]3O[C@@H](n4cc(C)c(=O)[nH]c4=O)C[C@@H]3OP(O)(=S)OC[C@H]3O[C@@H](n4cc(C)c(=O)[nH]c4=O)C[C@@H]3OP(O)(=S)OC[C@H]3O[C@@H](n4cnc5c(=O)[nH]c(N)nc54)[C@H](O)[C@@H]3OP(O)(=S)OC[C@H]3O[C@@H](n4ccc(N)nc4=O)[C@H](O)[C@@H]3O)[C@@H](COP(O)(=S)O[C@H]3[C@@H](O)[C@H](n4ccc(N)nc4=O)O[C@@H]3COP(O)(=S)O[C@H]3C[C@H](n4cc(C)c(=O)[nH]c4=O)O[C@@H]3COP(O)(=S)O[C@H]3[C@@H](O)[C@H](n4cnc5c(=O)[nH]c(N)nc54)O[C@@H]3COP(O)(=S)O[C@H]3[C@@H](O)[C@H](n4cnc5c(=O)[nH]c(N)nc54)O[C@@H]3COP(O)(=S)O[C@H]3[C@@H](O)[C@H](n4cnc5c(N)ncnc54)O[C@@H]3COP(O)(=S)OCCCC(=O)NCCCCCCO)O2)c(=O)[nH]c1=O` (some centres not stated), in the data set on SH-SY5Y [2], the inhibition at 0.06 µM amounted to 69%.

Consider `Cc1cn([C@H]2C[C@H](OP(O)(=S)OC[C@H]3O[C@@H](n4cc(C)c(=O)[nH]c4=O)C[C@@H]3OP(O)(=S)OC[C@H]3O[C@@H](n4cnc5c(=O)[nH]c(N)nc54)[C@H](O)[C@@H]3OP(O)(=S)OC[C@H]3O[C@@H](n4cc(C)c(=O)[nH]c4=O)C[C@@H]3OP(O)(=S)OC[C@H]3O[C@@H](n4cc(C)c(=O)[nH]c4=O)C[C@@H]3OP(O)(=S)OC[C@H]3O[C@@H](n4cc(C)c(=O)[nH]c4=O)C[C@@H]3OP(O)(=S)OC[C@H]3O[C@@H](n4ccc(N)nc4=O)[C@H](O)[C@@H]3OP(O)(=S)OC[C@H]3O[C@@H](n4ccc(N)nc4=O)[C@H](O)[C@@H]3OP(O)(=S)OC[C@H]3O[C@@H](n4cc(C)c(=O)[nH]c4=O)C[C@@H]3OP(O)(=S)OC[C@H]3O[C@@H](n4cc(C)c(=O)[nH]c4=O)C[C@@H]3OP(O)(=S)OC[C@H]3O[C@@H](n4cc(C)c(=O)[nH]c4=O)C[C@@H]3OP(O)(=S)OC[C@H]3O[C@@H](n4cnc5c(=O)[nH]c(N)nc54)[C@H](O)[C@@H]3OP(O)(=S)OC[C@H]3O[C@@H](n4ccc(N)nc4=O)[C@H](O)[C@@H]3O)[C@@H](COP(O)(=S)O[C@H]3[C@@H](O)[C@H](n4ccc(N)nc4=O)O[C@@H]3COP(O)(=S)O[C@H]3C[C@H](n4cc(C)c(=O)[nH]c4=O)O[C@@H]3COP(O)(=S)O[C@H]3[C@@H](O)[C@H](n4cnc5c(=O)[nH]c(N)nc54)O[C@@H]3COP(O)(=S)O[C@H]3[C@@H](O)[C@H](n4cnc5c(=O)[nH]c(N)nc54)O[C@@H]3COP(O)(=S)O[C@H]3[C@@H](O)[C@H](n4cnc5c(N)ncnc54)O[C@@H]3COP(O)(=S)OCCCC(=O)N[C@H](CCCCNC(=N)N)C(=O)N[C@@H](CCCCNC(=N)N)C(=O)N[C@H](CCCCNC(=N)N)C(=O)N[C@@H](CCCCNC(=N)N)C(=O)NCCCCCCO)O2)c(=O)[nH]c1=O` (some centres not stated), for which the Drug uptake in the data set with SH-SY5Y [1] came to 21%. Besides, in the data set on SH-SY5Y [2], the inhibition at 0.06 µM came out at 57%.

`CCCCCCCCNC(=O)NCCCC[C@@H](NC(=O)CCCOP(O)(=S)OC[C@H]1O[C@@H](n2cnc3c(N)ncnc32)[C@H](O)[C@@H]1OP(O)(=S)OC[C@H]1O[C@@H](n2cnc3c(=O)[nH]c(N)nc32)[C@H](O)[C@@H]1OP(O)(=S)OC[C@H]1O[C@@H](n2cnc3c(=O)[nH]c(N)nc32)[C@H](O)[C@@H]1OP(O)(=S)OC[C@H]1O[C@@H](n2cc(C)c(=O)[nH]c2=O)C[C@@H]1OP(O)(=S)OC[C@H]1O[C@@H](n2ccc(N)nc2=O)[C@H](O)[C@@H]1OP(O)(=S)OC[C@H]1O[C@@H](n2cc(C)c(=O)[nH]c2=O)C[C@@H]1OP(O)(=S)OC[C@H]1O[C@@H](n2cc(C)c(=O)[nH]c2=O)C[C@@H]1OP(O)(=S)OC[C@H]1O[C@@H](n2cnc3c(=O)[nH]c(N)nc32)[C@H](O)[C@@H]1OP(O)(=S)OC[C@H]1O[C@@H](n2cc(C)c(=O)[nH]c2=O)C[C@@H]1OP(O)(=S)OC[C@H]1O[C@@H](n2cc(C)c(=O)[nH]c2=O)C[C@@H]1OP(O)(=S)OC[C@H]1O[C@@H](n2cc(C)c(=O)[nH]c2=O)C[C@@H]1OP(O)(=S)OC[C@H]1O[C@@H](n2ccc(N)nc2=O)[C@H](O)[C@@H]1OP(O)(=S)OC[C@H]1O[C@@H](n2ccc(N)nc2=O)[C@H](O)[C@@H]1OP(O)(=S)OC[C@H]1O[C@@H](n2cc(C)c(=O)[nH]c2=O)C[C@@H]1OP(O)(=S)OC[C@H]1O[C@@H](n2cc(C)c(=O)[nH]c2=O)C[C@@H]1OP(O)(=S)OC[C@H]1O[C@@H](n2cc(C)c(=O)[nH]c2=O)C[C@@H]1OP(O)(=S)OC[C@H]1O[C@@H](n2cnc3c(=O)[nH]c(N)nc32)[C@H](O)[C@@H]1OP(O)(=S)OC[C@H]1O[C@@H](n2ccc(N)nc2=O)[C@H](O)[C@@H]1O)C(=O)NCCCCCCO` (some centres not stated): in the data set on SH-SY5Y [2], the inhibition at 0.06 µM was 55%.

For `CCCCCCCCc1ccc(NC(=O)NCCCC[C@@H](NC(=O)CCCOP(O)(=S)OC[C@H]2O[C@@H](n3cnc4c(N)ncnc43)[C@H](O)[C@@H]2OP(O)(=S)OC[C@H]2O[C@@H](n3cnc4c(=O)[nH]c(N)nc43)[C@H](O)[C@@H]2OP(O)(=S)OC[C@H]2O[C@@H](n3cnc4c(=O)[nH]c(N)nc43)[C@H](O)[C@@H]2OP(O)(=S)OC[C@H]2O[C@@H](n3cc(C)c(=O)[nH]c3=O)C[C@@H]2OP(O)(=S)OC[C@H]2O[C@@H](n3ccc(N)nc3=O)[C@H](O)[C@@H]2OP(O)(=S)OC[C@H]2O[C@@H](n3cc(C)c(=O)[nH]c3=O)C[C@@H]2OP(O)(=S)OC[C@H]2O[C@@H](n3cc(C)c(=O)[nH]c3=O)C[C@@H]2OP(O)(=S)OC[C@H]2O[C@@H](n3cnc4c(=O)[nH]c(N)nc43)[C@H](O)[C@@H]2OP(O)(=S)OC[C@H]2O[C@@H](n3cc(C)c(=O)[nH]c3=O)C[C@@H]2OP(O)(=S)OC[C@H]2O[C@@H](n3cc(C)c(=O)[nH]c3=O)C[C@@H]2OP(O)(=S)OC[C@H]2O[C@@H](n3cc(C)c(=O)[nH]c3=O)C[C@@H]2OP(O)(=S)OC[C@H]2O[C@@H](n3ccc(N)nc3=O)[C@H](O)[C@@H]2OP(O)(=S)OC[C@H]2O[C@@H](n3ccc(N)nc3=O)[C@H](O)[C@@H]2OP(O)(=S)OC[C@H]2O[C@@H](n3cc(C)c(=O)[nH]c3=O)C[C@@H]2OP(O)(=S)OC[C@H]2O[C@@H](n3cc(C)c(=O)[nH]c3=O)C[C@@H]2OP(O)(=S)OC[C@H]2O[C@@H](n3cc(C)c(=O)[nH]c3=O)C[C@@H]2OP(O)(=S)OC[C@H]2O[C@@H](n3cnc4c(=O)[nH]c(N)nc43)[C@H](O)[C@@H]2OP(O)(=S)OC[C@H]2O[C@@H](n3ccc(N)nc3=O)[C@H](O)[C@@H]2O)C(=O)NCCCCCCO)cc1` (some centres not stated), in the data set with SH-SY5Y [2], the inhibition at 0.06 µM is 8%.
